Usually pIC50 stands for the negative decadic logarithm of the IC50, by convention in mol/L. One may read the TGI as how far tumour growth fell short of that in controls.

pIC50: −log10 of the molar value. Active and inactive are the calls of the source. The rule behind the calls is not given here. Bounds are passed on as bounds.

Assay [1] can be described thus: Cytotoxicity against human U373 cells assessed as reduction in cell viability after 72 hrs by MTT assay. The note with it: U373 MG. Format: functional, cell-based, U-373MG ATCC. In a few lines:
(§1)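 Cells seeded in triplicate at 3 × 10³ cells/well: 293_CHI3L1, U373 and C6 in DMEM; UPN1 in alpha-MEM; Granta, JeKo and Mino in RPMI. Compounds added by serial dilution at final 0.01, 0.1, 1, 10 and 100 µM for 72 h. MTT read-out gives viable cells as % of DMSO vehicle control. IC50 is the concentration giving 50% cell death versus control.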
In general terms: Formazan colour is commonly taken as a measure of viable cells.

Assay [2] concerns C6. Nature of the assay: Cytotoxicity against rat C6 cells assessed as reduction in cell viability after 72 hrs by MTT assay. The class given is functional, cell-based. The note with it: C6, 72 h. In a few lines: as §1
Assay [3] relates to HEK293. Nature of the assay: Cytotoxicity against HEK293 cells overexpressing CHI3L1 gene assessed as reduction in cell viability after 72 hrs by MTT assay. Format: functional, cell-based. The conditions noted are these: Homo sapiens, HEK293, 72 h. In a few lines: as §1
Assay [4] deals with Granta. Nature of the assay: Cytotoxicity against human Granta cells assessed as reduction in cell viability after 72 hrs by MTT assay. The class given is functional, cell-based. The essentials:
as §1

The nature of assay [5]: Cytotoxicity against human Jeko cells assessed as reduction in cell viability after 72 hrs by MTT assay. The class given is functional, cell-based. The note with it: JeKo-1, 72 h. In a few lines: as §1
The nature of assay [6]: Cytotoxicity against human UPN1 cells assessed as reduction in cell viability after 72 hrs by MTT assay. The note with it: UPN1, 72 h. Format: functional, cell-based. In a few lines:
as §1

The nature of assay [7]: Cytotoxicity against human Small cell lung cancer cells assessed as reduction in cell viability after 72 hrs by MTT assay. The class given is functional, cell-based. The conditions noted are these: Cancer cell lines.
A short description of assay [8]: Antitumor activity against human Small cell lung cancer cells xenografted in mouse assessed as tumor growth inhibition. The class given is functional, Cancer cell lines.
For assay [9], the target named is T1, Mitogen-activated protein kinase; ERK1/ERK2 (Homo sapiens) (UniProt P27361+P28482). Briefly: Inhibition of ERK1/2 phosphorylation in human HEK293 cells overexpressing CHI3L1 gene after 24 hrs by Western blot analysis. Format: cell-based. The essentials: (§2)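 293_CHI3L1 or U373 cells seeded in triplicate at 10⁵ cells/well in DMEM/10% FBS and grown to near-confluence. Serum-starved 24 h; U373 then stimulated with 10% FBS. Treated with compound 24 h. Lysates run on 10% SDS–PAGE and blotted for phospho-ERK1/2 or phospho-AKT1 (4 °C overnight), ECL detection. Membranes stripped and reprobed for β-actin.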
T1 sequence (P27361 whole entry, looked up): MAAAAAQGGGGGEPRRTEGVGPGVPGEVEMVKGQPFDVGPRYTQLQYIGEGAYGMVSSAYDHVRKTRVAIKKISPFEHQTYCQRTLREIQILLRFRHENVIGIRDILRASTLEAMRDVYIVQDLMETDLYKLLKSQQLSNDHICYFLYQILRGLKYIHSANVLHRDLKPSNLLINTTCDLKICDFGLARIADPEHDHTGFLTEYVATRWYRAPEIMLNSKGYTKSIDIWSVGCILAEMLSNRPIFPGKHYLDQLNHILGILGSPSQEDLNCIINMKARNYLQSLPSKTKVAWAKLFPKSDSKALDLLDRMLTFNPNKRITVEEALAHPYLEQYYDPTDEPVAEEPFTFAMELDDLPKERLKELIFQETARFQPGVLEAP
T1 sequence (P28482 whole entry, looked up): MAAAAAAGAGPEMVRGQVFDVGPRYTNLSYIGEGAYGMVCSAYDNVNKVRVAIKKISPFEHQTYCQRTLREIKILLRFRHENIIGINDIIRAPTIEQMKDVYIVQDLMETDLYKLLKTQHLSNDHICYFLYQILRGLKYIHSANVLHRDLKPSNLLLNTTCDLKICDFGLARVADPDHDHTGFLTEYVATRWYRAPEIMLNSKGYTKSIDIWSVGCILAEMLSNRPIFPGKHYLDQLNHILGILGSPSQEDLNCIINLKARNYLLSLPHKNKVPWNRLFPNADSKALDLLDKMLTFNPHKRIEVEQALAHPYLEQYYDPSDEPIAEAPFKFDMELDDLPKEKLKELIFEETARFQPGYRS

Assay [10] deals with RAC-alpha serine/threonine-protein kinase (Homo sapiens) (UniProt P31749). Nature of the assay: Inhibition of AKT1 phosphorylation in human HEK293 cells overexpressing CHI3L1 gene after 24 hrs by Western blot analysis. Format: cell-based. In a few lines: as §2
RAC-alpha serine/threonine-protein kinase (Homo sapiens), sequence (P31749 whole entry): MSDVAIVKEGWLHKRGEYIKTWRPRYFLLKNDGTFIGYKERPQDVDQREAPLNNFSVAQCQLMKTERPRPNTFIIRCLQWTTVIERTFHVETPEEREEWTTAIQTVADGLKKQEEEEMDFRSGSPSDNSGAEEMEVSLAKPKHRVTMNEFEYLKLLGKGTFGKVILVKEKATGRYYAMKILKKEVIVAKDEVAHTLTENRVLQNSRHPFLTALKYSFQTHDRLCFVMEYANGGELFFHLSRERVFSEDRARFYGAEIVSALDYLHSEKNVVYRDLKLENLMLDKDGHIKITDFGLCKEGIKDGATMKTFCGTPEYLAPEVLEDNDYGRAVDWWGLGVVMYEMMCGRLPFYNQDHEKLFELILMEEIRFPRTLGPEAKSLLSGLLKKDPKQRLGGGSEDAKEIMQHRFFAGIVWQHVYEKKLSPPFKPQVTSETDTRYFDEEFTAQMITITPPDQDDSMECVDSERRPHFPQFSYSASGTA
The target in assay [11] is T1, Mitogen-activated protein kinase; ERK1/ERK2 (Homo sapiens). Nature of the assay: Inhibition of ERK1/2 phosphorylation in human U373 cells overexpressing CHI3L1 gene after 24 hrs by Western blot analysis. Format: cell-based. The conditions noted are these: U-373MG ATCC. In a few lines:
as §2

The target in assay [12] is RAC-alpha serine/threonine-protein kinase (Homo sapiens) (UniProt P31749). Nature of the assay: Inhibition of AKT1 phosphorylation in human U373 cells overexpressing CHI3L1 gene after 24 hrs by Western blot analysis. Format: cell-based. The note with it: U-373MG ATCC. The essentials: as §2
(In general: In western blotting, separated proteins are transferred to a membrane and probed.)

For assay [13], the target named is T1, Mitogen-activated protein kinase; ERK1/ERK2 (Homo sapiens). Briefly: Inhibition of ERK1/2 phosphorylation in human HEK293 cells overexpressing CHI3L1 gene at 10 uM after 24 hrs by Western blot analysis. Format: cell-based. The essentials:
as §2

Assay [14] shares this target. Briefly: Inhibition of ERK1/2 phosphorylation in human HEK293 cells overexpressing CHI3L1 gene at 50 uM after 24 hrs by Western blot analysis. Format: cell-based. In a few lines: as §2
Assay [15] has as its target RAC-alpha serine/threonine-protein kinase (Homo sapiens) (UniProt P31749). Briefly: Inhibition of AKT1 phosphorylation in human HEK293 cells overexpressing CHI3L1 gene at 50 uM after 24 hrs by Western blot analysis. The class given is cell-based. In a few lines:
as §2

Assay [16] relates to HEK293. Nature of the assay: Cytotoxicity against HEK293 cells overexpressing CHI3L1 gene assessed as reduction in cell viability at 50 uM after 72 hrs by MTT assay. The note with it: Homo sapiens. Format: functional, cell-based.
Assay [17] addresses RAC-alpha serine/threonine-protein kinase (Homo sapiens) (UniProt P31749). Briefly: Inhibition of AKT1 phosphorylation in human HEK293 cells overexpressing CHI3L1 gene at 10 uM after 24 hrs by Western blot analysis. Format: cell-based. The essentials:
as §2

Assay [18] has the same target. Briefly: Inhibition of AKT1 phosphorylation in human U373 cells at 10 uM after 24 hrs by Western blot analysis. The conditions noted are these: U-373MG ATCC. Format: cell-based. In a few lines: as §2
Assay [19] addresses T1, Mitogen-activated protein kinase; ERK1/ERK2 (Homo sapiens). Nature of the assay: Inhibition of ERK1/2 phosphorylation in human U373 cells at 50 uM after 24 hrs by Western blot analysis. The class given is cell-based. The conditions noted are these: U-373MG ATCC. The essentials: as §2
For assay [20], the system named is C6. Nature of the assay: Cytotoxicity against rat C6 cells assessed as reduction in cell viability at 1 uM after 72 hrs by MTT assay in presence of temozolomide. Format: functional. In a few lines:
(§3)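 U373 or C6 glioma cells seeded in triplicate at 3 × 10³ cells/well in DMEM. Exposed 72 h to temozolomide at final 10, 100, 250, 500 and 1000, alone or combined with 1 µM bradykinin antagonist. MTT read-out gives viability as % of vehicle control. Mean of two experiments run in triplicate.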

Assay [21] in a line: (§4) Cytotoxicity against human U373 cells assessed as reduction in cell viability at 1 uM after 72 hrs by MTT assay in presence of temozolomide. Format: functional, U-373MG ATCC. The essentials: as §3
Assay [22] can be described thus: Cytotoxicity against human Mino cells assessed as reduction in cell viability after 72 hrs by MTT assay. The class given is functional, cell-based. The essentials: as §1
The next assay concerns U-373MG ATCC. The description is as §4. The class given is functional. The essentials:
as §3

Assay [23] deals with Granta. Nature of the assay: Cytotoxicity against human Granta cells assessed as reduction in cell viability at 100 uM after 72 hrs by MTT assay. Format: functional, cell-based. The essentials: as §1
Another assay concerns Mino. Nature of the assay: Cytotoxicity against human Mino cells assessed as reduction in cell viability at 100 uM after 72 hrs by MTT assay. Format: functional, cell-based. In a few lines:
as §1

Assay [24] can be described thus: Cytotoxicity against human Jeko cells assessed as viable cells at 100 uM after 72 hrs by MTT assay. Format: functional. The conditions noted are these: JeKo-1, 72 h, read-out: Activity. The essentials: as §1
A short description of assay [25]: Cytotoxicity against human UPN1 cells assessed as viable cells at 100 uM after 72 hrs by MTT assay. Format: functional. The conditions noted are these: UPN1, 72 h, read-out: Activity. The essentials: as §1

In the case of `CC1(C)CC(NC(=O)[C@H](Cc2ccc(OCc3c(Cl)cccc3Cl)cc2)NC(=O)/C=C/c2c(F)c(F)c(F)c(F)c2F)CC(C)(C)N1`, the pIC50 was 5.48 in assay [1]; 5.40 in the assay on C6 [2]; 5.42 with HEK293 [3]; 4.20 in the assay with Granta [4]; 4.31 in assay [5]; below 4.00 in assay [6]. The negative logarithm of the IC50 (pIC50) in [7] was 5.74. Moreover, the TGI in [8] amounted to 91%. For the same compound, the inhibition result in [9], in assay [10], in [11] and in assay [12] was “Dose-dependent effect” in each case. Further, the inhibition entry (in [13]; in [14]; in assay [15]; in the assay on HEK293 [16]; in assay [17]; in assay [18]) was “Active” each time. In addition, in [19], the inhibition entry is “inactive”. The Activity (in the assay on C6 [20]; in assay [21]) was 80% in each case.

Consider `O=C1N=C(N2N=C(c3ccc(Cl)cc3)CC2c2ccc(Cl)cc2)S/C1=C1\C(=O)Nc2ccc(Cl)cc21` (configuration not stated), for which the pIC50 is 5.91 in the assay with C6 [2] and 4.09 in [22].

With `O=C1N=C(N2N=C(c3ccccc3)CC2c2ccc(Cl)cc2)S/C1=C1\C(=O)Nc2ccccc21` (configuration not stated), the pIC50 (with Granta [4]; in [5]; in assay [6]) was below 4.00 throughout.

Consider `O=C1N=C(Nc2ccc(O)cc2)S/C1=C\c1ccc(Cl)cc1`, for which the pIC50 was below 4.00 in the assay with Granta [4], below 4.00 in assay [5], below 4.00 in [6] and 4.21 in assay [22].

Regarding `CN(C)c1ccc(C2CC(c3ccc(Cl)cc3)=NN2C2=NC(=O)/C(=C3/C(=O)Nc4ccc(Br)cc43)S2)cc1` (configuration not stated), the negative logarithm of the IC50 (pIC50) in [22] was 6.80.

As for `O=C1N=C(N2N=C(c3ccc(Br)cc3)CC2c2ccc(Cl)cc2)S/C1=C1\C(=O)Nc2ccc(Br)cc21` (configuration not stated), the pIC50 in assay [22] was 6.57.

In the case of `O=C1N=C(N2N=C(c3ccc(Br)cc3)CC2c2ccc(Cl)cc2)S/C1=C1\C(=O)Nc2ccc(Cl)cc21` (configuration not stated), in assay [22], the pIC50 is 5.13.

Consider `COc1ccc(NC(=O)COc2ccc(Cl)cc2/C=C2\SC(=S)N(Nc3nc4ccccc4s3)C2=O)cc1`, for which, in [22], the pIC50 is 4.26.

For `N=C(N)NCCC[C@H](NC(=O)C1CC2CCCCC2N1C(=O)[C@H](NC(=O)[C@H](CO)NC(=O)[C@@H](NC(=O)CNC(=O)[C@@H]1C[C@@H](O)CN1C(=O)[C@@H]1CCCN1C(=O)[C@H](CCCNC(=N)N)NC(=O)[C@@H](CCCNC(=N)N)NC(=O)/C=C/c1c(F)c(F)c(F)c(F)c1F)C1Cc2ccccc2C1)C1Cc2ccccc2C1)C(=O)O` (some centres not stated), the pIC50 in [1] is below 4.00; with C6 [2] it was 4.43; in the assay with HEK293 [3], 4.17; in the assay with Granta [4], below 4.00; in assay [5], 4.30; in [6], below 4.00. In addition, the inhibition entry in assay [9], in assay [10], in assay [11] and in assay [12] was “inactive” in each case.

As for `CC1(C)CC(NC(=O)[C@H](Cc2ccc(OCc3c(Cl)cccc3Cl)cc2)NC(=O)OCC2c3ccccc3-c3ccccc32)CC(C)(C)N1`, the pIC50 was 4.70 in [1]; 4.82 with C6 [2]; 4.59 with HEK293 [3]; 4.39 with Granta [4]; 4.28 in [5]; below 4.00 in assay [6]. Moreover, the outcome in the assay on C6 [20] and with U-373MG ATCC was inactive.

`COc1ccc(-c2nnc(NC(=O)CN3C(=O)S/C(=C\c4ccc(N(C)C)cc4)C3=O)o2)cc1`: the pIC50 (with Granta [4]; in [5]; in assay [6]) was below 4.00 in each case.

As to `O=C1N=C(N2N=C(c3ccc(Br)cc3)CC2c2ccc(Cl)cc2)S/C1=C1\C(=O)Nc2ccccc21` (configuration not stated), the pIC50 in assay [22] was 5.00.

On to `O=C1N=C(N2N=C(c3ccc(Cl)cc3)CC2c2ccc(Cl)cc2)S/C1=C1\C(=O)Nc2ccc(Br)cc21` (configuration not stated), for which the pIC50 in assay [22] is 6.14.

Consider `O=C1N=C(N2N=C(c3ccc(Cl)cc3)CC2c2ccc(Cl)cc2)S/C1=C1\C(=O)Nc2ccccc21` (configuration not stated), for which the negative-log IC50 (pIC50) in [22] is 4.17. Moreover, the result in the assay with Granta [23] and in the assay with Mino was inactive. Also, the viability at 100 µM in [24] and in assay [25] was 60% throughout.

Values taken from ChEMBL document CHEMBL3351641, “Bradykinin antagonists and thiazolidinone derivatives as new potential anti-cancer compounds” (Bioorg Med Chem, 2014).
